The subject of data set [1] is WM35. Kind of data set: Inhibition of MEK in human WM35 cells assessed as decreased ERK phosphorylation at 2 micromol/L incubated for 60 mins by Western blotting analysis. The settings on record: dose 2.0 µmol/L. Format: cell-based. On the technique in general: Immunoblotting shows a protein as a band on a membrane.
Data set [2] in a line: Cytotoxicity against human HFF cells assessed as decrease in cell growth incubated for 72 hrs by CellTiter-Glo based luminescence assay. It is filed as toxicity. The method, boiled down:
(§1)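 Cells treated over 1 nmol/L to 20 μmol/L in 0.1% DMSO for 72 h at 37°C, 5% CO₂. Viable cells read by CellTiter-Glo luminescence. EC50 derived from proliferation data.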
(Cellular ATP, detected with luciferase, serves as a proxy for viable cell number.)

A short description of data set [3]: Cytotoxicity against human PrEC cells assessed as decrease in cell growth incubated for 72 hrs by CellTiter-Glo based luminescence assay. It is filed as toxicity. The essentials:
as §1

Data set [4] concerns COLO 205. In words: Antiproliferative activity against human COLO 205 cells expressing B-Raf V600E mutant assessed as decrease in cell growth incubated for 72 hrs by CellTiter-Glo based luminescence assay. Format: functional. Particulars: COLO 205, 72 h. The method, boiled down: as §1
Data set [5] has as its system HT-29. In words: Antiproliferative activity against human HT-29 cells expressing B-Raf V600E mutant assessed as decrease in cell growth incubated for 72 hrs by CellTiter-Glo based luminescence assay. It is filed as functional. Particulars: HT-29, 72 h. The method, boiled down:
as §1

Data set [6] relates to HT-1080. In words: Antiproliferative activity against human HT-1080 cells expressing N-Ras Q61K mutant assessed as decrease in cell growth incubated for 72 hrs by CellTiter-Glo based luminescence assay. It is filed as functional. Particulars: HT-1080, 72 h. The method, boiled down:
as §1

The subject of data set [7] is Malme-3M. In words: Antiproliferative activity against human Malme-3M cells expressing B-Raf V600E mutant assessed as decrease in cell growth incubated for 72 hrs by CellTiter-Glo based luminescence assay. It is filed as functional. The method, boiled down:
as §1

Data set [8] is described as follows: Inhibition of MEK in human COLO 205 cells expressing B-Raf V600E mutant assessed as inhibition of ERK phosphorylation incubated for 60 mins by Western blotting analysis. It is filed as cell-based. The settings on record: COLO 205, 1 h. The method, boiled down: (§2)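 Cells exposed for 60 min, then Western blot for phospho-ERK1/2 and total ERK1/2 with infrared imaging. […] DMSO control.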

The nature of data set [9]: Inhibition of MEK in human HT-1080 cells expressing N-Ras2 Q61K mutant assessed as inhibition of ERK phosphorylation incubated for 60 mins by Western blotting analysis. It is filed as cell-based. The settings on record: HT-1080, 1 h. The method, boiled down: as §2
The nature of data set [10]: Inhibition of MEK in human HT-29 cells expressing B-Raf V600E mutant assessed as inhibition of ERK phosphorylation incubated for 60 mins by Western blotting analysis. Format: cell-based. Particulars: HT-29, 1 h. The method, boiled down: as §2
Data set [11] can be described thus: Inhibition of MEK in human A375P cells expressing B-Raf V600E mutant assessed as inhibition of ERK phosphorylation incubated for 60 mins by Western blotting analysis. It is filed as cell-based. The settings on record: 1 h. The essentials: as §2
The test system of data set [12] is WM-NCI. In words: Inhibition of MEK in human WM-NCI cells assessed as decreased ERK phosphorylation at 2 micromol/L incubated for 60 mins by Western blotting analysis. Format: cell-based. Particulars: dose 2.0 µmol/L.
The subject of data set [13] is SK-MEL-2. In words: Antiproliferative activity against human SK-MEL-2 cells expressing N-Ras Q61R mutant assessed as decrease in cell growth incubated for 72 hrs by CellTiter-Glo based luminescence assay. It is filed as functional. The settings on record: SK-MEL-2, 72 h. The method, boiled down:
as §1

Data set [14] relates to HCT-116. Kind of data set: Antiproliferative activity against human HCT-116 cells expressing K-Ras G13D mutant assessed as decrease in cell growth incubated for 72 hrs by CellTiter-Glo based luminescence assay. Format: functional. The settings on record: HCT-116, 72 h. The method, boiled down:
as §1

Data set [15] in a line: Inhibition of MEK in human Malme-3M cells expressing B-Raf V600E mutant assessed as inhibition of ERK phosphorylation incubated for 60 mins by Western blotting analysis. Format: cell-based. Particulars: 1 h. The essentials: as §2
In data set [16] the test system is Melanocyte. In words: Inhibition of MEK in normal human Melanocyte cells assessed as decreased ERK phosphorylation at 2 micromol/L incubated for 60 mins by Western blotting analysis. Particulars: dose 2.0 µmol/L. It is filed as cell-based.
Data set [17] relates to WM-3434. Kind of data set: Inhibition of MEK in human WM-3434 cells assessed as decreased ERK phosphorylation at 2 micromol/L incubated for 60 mins by Western blotting analysis. Format: cell-based. Particulars: dose 2.0 µmol/L.
A short description of data set [18]: Inhibition of MEK in human SK-MEL-2 cells expressing N-Ras2 Q61R mutant assessed as inhibition of ERK phosphorylation incubated for 60 mins by Western blotting analysis. It is filed as cell-based. Particulars: SK-MEL-2, 1 h. The method, boiled down:
as §2

The nature of data set [19]: Inhibition of MEK in human HFF cells assessed as inhibition of ERK phosphorylation incubated for 60 mins by Western blotting analysis. Particulars: 1 h. Format: cell-based. The method, boiled down:
as §2

Data set [20] in a line: Inhibition of MEK in human HCT-116 cells expressing K-Ras2 G13D mutant assessed as inhibition of ERK phosphorylation incubated for 60 mins by Western blotting analysis. Format: cell-based. The settings on record: HCT-116, 1 h. The method, boiled down:
as §2

The test system of data set [21] is SK-MEL-28. In words: Antiproliferative activity against human SK-MEL-28 cells expressing B-Raf V600E mutant assessed as decrease in cell growth incubated for 72 hrs by CellTiter-Glo based luminescence assay. It is filed as functional. The settings on record: SK-MEL-28, 72 h. The essentials:
as §1

Data set [22] can be described thus: Inhibition of MEK in human PrEC cells assessed as inhibition of ERK phosphorylation incubated for 60 mins by Western blotting analysis. The settings on record: 1 h. Format: cell-based. The method, boiled down:
as §2

Data set [23] in a line: Inhibition of MEK in human HMEC cells assessed as inhibition of ERK phosphorylation incubated for 60 mins by Western blotting analysis. The settings on record: 1 h. Format: cell-based. The method, boiled down: as §2
Data set [24] can be described thus: Cytotoxicity against human HMEC cells assessed as decrease in cell growth incubated for 72 hrs by CellTiter-Glo based luminescence assay. It is filed as toxicity. The method, boiled down: as §1
Data set [25] in a line: Antiproliferative activity against human A375P cells expressing B-Raf V600E mutant assessed as decrease in cell growth incubated for 72 hrs by CellTiter-Glo based luminescence assay. Format: functional. The method, boiled down: as §1
The nature of data set [26]: Inhibition of MEK in human SK-MEL-28 cells expressing B-Raf V600E mutant assessed as inhibition of ERK phosphorylation incubated for 60 mins by Western blotting analysis. Particulars: SK-MEL-28, 1 h. It is filed as cell-based. The essentials:
as §2

Data set [27] relates to Melanocyte. In words: Induction of cell cycle arrest in normal human Melanocyte cells assessed as accumulation of cells at G1 phase at 10 uM incubated for 24 hrs by flow cytometry analysis. It is filed as toxicity, cell-based. The method, boiled down: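 Normal human melanocytes exposed to 1 and 10 μmol/L for 24 h. Cell cycle distribution measured by flow cytometry on a FACScan.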
(In general: In flow cytometry, cells or beads pass a laser one at a time.)

A short description of data set [28]: Toxicity in nude mouse xenografted with human A375P cells assessed as body weight change at 50 mg/kg administered daily for 21 days and then observed an additional 14 days following cessation of treatment. It is filed as organism-based. The settings on record: in vivo, 504 h, time 21 day.
A short description of data set [29]: In vivo inhibition of ERK phosphorylation in human A375P cells xenografted in nude mouse at 50 mg/kg administered daily for 21 days and then observed an additional 14 days following cessation of treatment relative to control. Particulars: 504 h, time 21 day. It is filed as functional.
Data set [30] concerns the target RAF proto-oncogene serine/threonine-protein kinase (Homo sapiens, UniProt P04049). Kind of data set: Inhibition of c-Raf (unknown origin) assessed as apparent inhibition constant. The settings on record: read-out: Ki(app).
The test system of data set [31] is A375P. In words: Anti-tumor activity against human A375P cells xenografted in nude mouse assessed as decreased tumorigenesis at 50 mg/kg administered daily for 21 days and then observed an additional 14 days following cessation of treatment and measured after 55 days. Format: functional, organism-based. Particulars: time 21.0 day. The essentials: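 Female nude mice, 8–12 weeks old, injected s.c. with 5×10^6 A375P cells in Matrigel. Treatment began 3 weeks later at tumor volume 150–250 mm³, groups of eight randomized. Daily i.p. dosing for 21 days in 2% N,N-dimethylacetamide/2% Cremophor EL/96% acidified water (pH ~4–5), vehicle controls. Caliper tumor volume twice weekly for 55 days; mean ±SE.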

The nature of data set [32]: Inhibition of BRAF V599E mutant (unknown origin) assessed as apparent inhibition constant incubated for 25 mins in presence of gamma-[33P]ATP. Particulars: read-out: Ki(app). Also noted: species or system Homo sapiens.

Active and inactive are the calls of the source. No cut-off for these calls is given here.

RAF proto-oncogene serine/threonine-protein kinase, sequence (P04049 whole entry): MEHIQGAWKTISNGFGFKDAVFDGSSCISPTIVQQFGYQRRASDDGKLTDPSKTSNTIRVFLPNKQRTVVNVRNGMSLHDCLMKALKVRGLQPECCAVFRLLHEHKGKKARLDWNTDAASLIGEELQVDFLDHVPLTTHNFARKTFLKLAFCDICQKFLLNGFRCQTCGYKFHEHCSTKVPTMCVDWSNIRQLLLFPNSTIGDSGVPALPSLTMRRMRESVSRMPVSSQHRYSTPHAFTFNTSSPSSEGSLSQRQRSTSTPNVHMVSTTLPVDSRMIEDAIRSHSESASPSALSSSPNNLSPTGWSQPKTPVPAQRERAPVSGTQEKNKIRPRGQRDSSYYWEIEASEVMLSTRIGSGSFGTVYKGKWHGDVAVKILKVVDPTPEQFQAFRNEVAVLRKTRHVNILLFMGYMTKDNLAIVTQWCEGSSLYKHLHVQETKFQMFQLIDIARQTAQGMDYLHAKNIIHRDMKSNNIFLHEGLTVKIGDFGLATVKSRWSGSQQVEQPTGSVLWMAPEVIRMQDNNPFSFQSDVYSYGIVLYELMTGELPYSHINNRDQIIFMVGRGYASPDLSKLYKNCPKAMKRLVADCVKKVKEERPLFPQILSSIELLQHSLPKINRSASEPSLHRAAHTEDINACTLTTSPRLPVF

`O=C(NOCC1CC1)c1ccc(F)c(F)c1Nc1ccc(I)cc1Cl` [CI-1040]: the inhibition entry in [1], in data set [12], in data set [16] and in [17] was “Active” throughout. Also, the EC50 (as a rule, the concentration needed to bring the measured effect to its halfway point) at 72 h was determined as 4900 nM in [2], 490 nM in [3] and 580 nM in data set [24]. For the same compound, the EC50 in data set [4] came out at 230 nM; in data set [5], 360 nM; in [6], 1600 nM; in data set [7], 440 nM; in data set [8] it was 47 nM; in data set [9], 66 nM. Further, the EC50 in data set [10] was found to be 88 nM; in data set [11], 210 nM; in data set [13], 360 nM; in data set [14], 2200 nM; in [15] it was 520 nM; in [18] it was 290 nM. Also, the 50% effective concentration (EC50) in [19] was determined as 4800 nM; in data set [20], 61 nM; in [21], 220 nM; in data set [22], 39 nM; in data set [23] it was 11 nM; in data set [25], 240 nM. The EC50 in data set [26] came out at 86 nM.

Take `CN(C)CCOc1ccc(-c2nc(-c3ccncc3)c(-c3ccc4c(c3)CC/C4=N\O)[nH]2)cc1` [SB590885]: the concentration for a half-maximal effect (EC50) at 72 h in [2] is more than 12000 nM; in data set [3], more than 13000 nM; in data set [24], 9200 nM. Moreover, the Activity result in data set [27] and in data set [28] was “Toxic” in each case. Also, the half-maximal effective concentration (EC50) in data set [4] stood at 100 nM; in data set [5], 870 nM; in data set [6], 13000 nM; in [7], 150 nM; in data set [13], 550 nM; in data set [14], 4600 nM. In addition, the figures for the EC50 in data set [21] and in data set [25] were 120 nM and 370 nM, respectively. Moreover, the inhibition in vivo (commonly the drop in the measured response relative to a control, in per cent) at 50 mg/kg in [29] was approximately 50%. In data set [30], the Ki was 1.72 nM. Further, the result in data set [31] was Active.

As to `CNC(=O)c1cc(Oc2ccc(NC(=O)Nc3ccc(Cl)c(C(F)(F)F)c3)cc2)ccn1` [SORAFENIB], the Ki in data set [32] is 38 nM.

These data come from ChEMBL document CHEMBL5661971 (Cancer Res, 2006).
